The source of these data is ChEMBL document CHEMBL1795266, “Synthesis and evaluation of monoamidoxime derivatives: toward new antileishmanial compounds” (Eur J Med Chem, 2011).

The test system of one data set is Leishmania donovani. In words: Antileishmanial activity against Leishmania donovani MHOM/IN/00/DEVI promastigote after 72 hrs by MTT assay. The class given is functional, organism-based. Summed up: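 Promastigotes were seeded at 10⁶ parasites/mL in medium containing penicillin and streptomycin, with a range of compound concentrations in duplicate (DMSO under 0.5% v/v final). After MTT addition, plates stood 6 h at 27 °C and were spun at 900 G for 10 min. The pellet was dissolved in DMSO and read at 570 nm. IC50 (50% loss of metabolic activity versus control) came from nonlinear dose-response regression.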
In general terms: Tetrazolium dyes change colour on reduction, which living cells bring about.

Data set [1] is described as follows: Selectivity index, ratio of IC50 for mouse J774A1 cells to IC50 for Leishmania donovani MHOM/IN/OO/DEVI promastigote. The format is toxicity, cell-based, J774.A1. Particulars: read-out: Ratio IC50.
Another data set deals with J774.A1. In words: Cytotoxic activity against mouse J774A1 cells after 72 hrs by MTT assay. The format is cell-based. The note with it: J774.A1, 72 h. Summed up:
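J774A.1 macrophages were grown in medium with 10% FCS, 2 mM L-glutamine, penicillin and streptomycin. Cells were seeded at 5 × 10⁴ cells/mL with a concentration range in duplicate (DMSO under 0.5% v/v final) and held 72 h at 37 °C, 6% CO₂. MTT was added at 0.5 mg/mL in RPMI 1640 for 2 h at 37 °C. Formazan was dissolved in DMSO and read at 570 nm. IC50 came from nonlinear regression, as the mean of three independent experiments.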

Consider `CC1(Cc2ccccc2)CC(S(=O)(=O)c2ccc(/C(N)=N\O)cc2)=C(c2ccc(Br)cc2)O1` (stereo unspecified), for which the IC50 came out at 8.95 µM in the data set with Leishmania donovani and 9.78 µM in the data set with J774.A1. Further, the selectivity ratio in data set [1] amounted to 1.09.

For the molecule `CC1(Cc2ccccc2)CC(S(=O)(=O)c2ccc(Br)cc2)=C(c2ccc(/C(N)=N/O)cc2)O1` (stereo unspecified), the values for the IC50 in the data set with Leishmania donovani and with J774.A1 were 5.21 µM and 20.1 µM, respectively. For the same molecule, in data set [1], the selectivity ratio was determined as 3.85.

On to `CC1(Cc2ccccc2)CC(S(=O)(=O)c2ccc(/C(N)=N\O)cc2)=C(c2ccc(C(F)(F)F)cc2)O1` (stereo unspecified), for which the IC50 turned out to be 8.46 µM with Leishmania donovani and 11.9 µM in the data set on J774.A1. Also, the selectivity ratio in data set [1] was found to be 1.4.

For `COc1cccc2c1C(=O)c1c(O)c3c(c(O)c1C2=O)C[C@@](O)(C(=O)CO)C[C@@H]3O[C@H]1C[C@H](N)[C@H](O)[C@H](C)O1` [DOXORUBICIN], the IC50 in the data set with J774.A1 stood at 0.02 µM.

On to `CC1(Cc2ccccc2)CC(S(=O)(=O)c2ccc(F)cc2)=C(c2ccc(/C(N)=N/O)cc2)O1` (stereo unspecified), for which the values for the half-inhibitory concentration (IC50) with Leishmania donovani and in the data set with J774.A1 were 7.15 µM and 45.5 µM, respectively. Also, in data set [1], the selectivity ratio is 6.37.

Consider `CC1(Cc2ccccc2)CC(S(=O)(=O)c2ccc(I)cc2)=C(c2ccc(/C(N)=N/O)cc2)O1` (stereo unspecified), for which the 50% inhibitory concentration (IC50) in the data set on Leishmania donovani is 6.89 µM; in the data set on J774.A1 it was 11.8 µM. In data set [1], the selectivity ratio turned out to be 1.72.

Turning to `C[C@@H]1[C@H](O)[C@@H](C)/C=C/C=C/C=C/C=C/C=C/C=C/C=C/[C@H](O[C@@H]2O[C@H](C)[C@@H](O)[C@H](N)[C@@H]2O)C[C@@H]2O[C@](O)(C[C@@H](O)C[C@@H](O)[C@H](O)CC[C@@H](O)C[C@@H](O)CC(=O)O[C@H]1C)C[C@H](O)[C@H]2C(=O)O` [AMPHOTERICIN B], the IC50 was 0.77 µM with Leishmania donovani and 3.14 µM in the data set on J774.A1. Besides, in data set [1], the selectivity ratio turned out to be 4.08.

For the molecule `CC1(Cc2ccccc2)CC(S(=O)(=O)c2ccc(/C(N)=N\O)cc2)=C(c2ccc(I)cc2)O1` (stereo unspecified), the IC50 in the data set with Leishmania donovani was found to be 6.63 µM; in the data set on J774.A1 it was 8.08 µM. Besides, in data set [1], the selectivity ratio came to 1.22.

Consider `COc1ccc(S(=O)(=O)C2=C(c3ccc(/C(N)=N/O)cc3)OC(C)(Cc3ccccc3)C2)cc1` (stereo unspecified), for which the IC50 in the data set on Leishmania donovani is 7.49 µM; with J774.A1 it was 9.03 µM. In data set [1], the selectivity ratio was 1.21.

As for `CC1(Cc2ccccc2)CC(S(=O)(=O)c2ccc([N+](=O)[O-])cc2)=C(c2ccc(/C(N)=N/O)cc2)O1` (stereo unspecified), the half-maximal inhibitory concentration (IC50) in the data set with Leishmania donovani is 19.4 µM; in the data set on J774.A1, 50.6 µM. Besides, in data set [1], the selectivity ratio worked out at 2.61.

Consider `N=C(N)c1ccc(OCCCCCOc2ccc(C(=N)N)cc2)cc1` [PENTAMIDINE], for which the half-maximal inhibitory concentration (IC50) came out at 6.29 µM with Leishmania donovani and 1.03 µM with J774.A1. For the same molecule, the selectivity ratio in data set [1] was 0.16.

For the molecule `CC1(Cc2ccccc2)CC(S(=O)(=O)c2ccc(Cl)cc2)=C(c2ccc(/C(N)=N/O)cc2)O1` (stereo unspecified), the half-inhibitory concentration (IC50) in the data set with Leishmania donovani came to 7.4 µM; in the data set on J774.A1 it was 27.4 µM. In data set [1], the selectivity ratio was determined as 3.71.

Regarding `CC1(Cc2ccccc2)CC(S(=O)(=O)c2ccc(/C(N)=N\O)cc2)=C(c2ccc(F)cc2)O1` (stereo unspecified), the IC50 in the data set with Leishmania donovani came to 30.7 µM; with J774.A1 it was 36.2 µM. Besides, in data set [1], the selectivity ratio was 1.18.

On to `CC1(Cc2ccccc2)CC(S(=O)(=O)c2ccc(/C(N)=N\O)cc2)=C(c2ccc(Cl)cc2)O1` (stereo unspecified), for which the IC50 came out at 9.87 µM in the data set on Leishmania donovani and 7.05 µM in the data set with J774.A1. For the same molecule, in data set [1], the selectivity ratio was determined as 0.71.

For the molecule `CC1(Cc2ccccc2)CC(S(=O)(=O)c2ccc(C(F)(F)F)cc2)=C(c2ccc(/C(N)=N/O)cc2)O1` (stereo unspecified), the results for the IC50 in the data set with Leishmania donovani and in the data set on J774.A1 were 7.89 µM and 30.5 µM, respectively. In data set [1], the selectivity ratio came to 3.87.

As for `CC1(Cc2ccccc2)CC(S(=O)(=O)c2ccc(/C(N)=N\O)cc2)=C(c2ccc([N+](=O)[O-])cc2)O1` (stereo unspecified), the IC50 was found to be 18.8 µM with Leishmania donovani and 18.5 µM with J774.A1. Also, the selectivity ratio in data set [1] amounted to 0.98.

The IC50 is the point on the concentration scale where inhibition reaches its midpoint. A high value points to weaker potency in that assay.
